Our source for the Activity, IC50 and inhibition values is ChEMBL document CHEMBL1799916, “Novel 3,5-bis(bromohydroxybenzylidene)piperidin-4-ones as coactivator-associated arginine methyltransferase 1 inhibitors: enzyme selectivity and cellular activity” (J Med Chem, 2011).

Data set [1] concerns LNCaP. The data set is described as follows: Cytotoxicity against human LNCAP cells assessed as ATP level at 30 uM after 44 hrs by CellTiter-Glo luminescent assay. In kind it is cell-based. A digest of the protocol:
(§1)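 LNCaP in phenol-red-free RPMI1640 with 10% charcoal-stripped FCS, seeded ~20 h before transfection with PSA(ARE)-LUC plus CMV-Renilla. 12 h after transfection, treated with 20 nM DHT and compound. Harvested after 42–44 h; 1/6 of the cells assayed for ATP by CellTiter-Glo luminescence.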
(Cellular ATP, detected with luciferase, serves as a proxy for viable cell number.)

For data set [2], the target named is T1, Histone-lysine N-methyltransferase SETD7 (Homo sapiens, UniProt Q8WTS6).
T1 sequence (Q8WTS6 whole entry): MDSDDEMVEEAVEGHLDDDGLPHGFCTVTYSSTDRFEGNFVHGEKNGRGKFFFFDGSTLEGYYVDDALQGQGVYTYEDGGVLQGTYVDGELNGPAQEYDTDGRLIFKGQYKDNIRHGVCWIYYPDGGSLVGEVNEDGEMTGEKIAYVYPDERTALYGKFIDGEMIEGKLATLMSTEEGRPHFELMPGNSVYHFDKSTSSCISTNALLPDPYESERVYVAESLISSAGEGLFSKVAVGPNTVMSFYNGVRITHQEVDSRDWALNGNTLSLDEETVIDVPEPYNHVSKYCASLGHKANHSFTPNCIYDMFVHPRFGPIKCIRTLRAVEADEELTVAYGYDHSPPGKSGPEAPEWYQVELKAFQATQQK
The data set is described as follows: Inhibition of SET7-mediated methylation of histone H3 after 90 mins by scintillation counting in presence of S-adenosyl-l-[methyl-3H]methionine.

Data set [3] has as its target Protein arginine N-methyltransferase 1 (Homo sapiens, UniProt Q99873). In words: Inhibition of PRMT1-mediated methylation of NPL3 after 90 mins by scintillation counting in presence of S-adenosyl-l-[methyl-3H]methionine.
The target of data set [4] is T2, Histone-arginine methyltransferase CARM1 (Homo sapiens) (UniProt Q86X55).
T2 sequence (whole entry): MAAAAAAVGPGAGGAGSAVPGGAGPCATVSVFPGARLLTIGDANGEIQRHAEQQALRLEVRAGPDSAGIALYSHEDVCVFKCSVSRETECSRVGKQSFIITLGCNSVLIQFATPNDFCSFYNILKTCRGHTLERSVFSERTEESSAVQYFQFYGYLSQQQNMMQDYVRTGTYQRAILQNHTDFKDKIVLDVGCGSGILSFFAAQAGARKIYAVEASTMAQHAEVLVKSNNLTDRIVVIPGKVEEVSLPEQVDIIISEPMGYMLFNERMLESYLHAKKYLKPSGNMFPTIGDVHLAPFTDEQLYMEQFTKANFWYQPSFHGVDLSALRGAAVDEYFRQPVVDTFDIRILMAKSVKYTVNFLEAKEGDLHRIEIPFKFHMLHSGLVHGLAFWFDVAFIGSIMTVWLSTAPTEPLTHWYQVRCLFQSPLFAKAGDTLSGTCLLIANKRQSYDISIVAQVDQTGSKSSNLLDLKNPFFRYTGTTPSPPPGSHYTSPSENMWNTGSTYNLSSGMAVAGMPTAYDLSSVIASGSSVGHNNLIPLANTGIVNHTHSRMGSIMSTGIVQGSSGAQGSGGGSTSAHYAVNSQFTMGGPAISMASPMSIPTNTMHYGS
The data set is described as follows: Inhibition of CARM1-mediated methylation of SMB at 100 uM after 90 mins by scintillation counting in presence of S-adenosyl-l-[methyl-3H]methionine. A digest of the protocol: (§2)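 Compound at 100 μM with 0.1–0.2 μM recombinant enzyme and 0.5–1.5 μM substrate in PBS pH 7.4 containing [³H]AdoMet. Incubated 30 °C for 90 min, then SDS-PAGE, PVDF transfer and overnight film fluorography. Ponceau-stained substrate bands cut out and dpm counted by liquid scintillation.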

For data set [5], the target named is T3, Histone-arginine methyltransferase CARM1 (Homo sapiens, UniProt Q86X55).
T3 sequence (Q86X55 whole entry): T2 sequence (whole entry)
In words: Inhibition of CARM1-mediated methylation of PABP1 after 90 mins by scintillation counting in presence of S-adenosyl-l-[methyl-3H]methionine.

The target of data set [6] is T4, Histone-lysine N-methyltransferase SETD7 (Homo sapiens) (UniProt Q8WTS6).
T4 sequence (whole entry): T1 sequence (Q8WTS6 whole entry)
In words: Inhibition of SET7-mediated methylation of histone H3 at 100 uM after 90 mins by scintillation counting in presence of S-adenosyl-l-[methyl-3H]methionine. A digest of the protocol: as §2

The target of data set [7] is Protein arginine N-methyltransferase 5 (Homo sapiens) (UniProt O14744). The data set is described as follows: Inhibition of PRMT5-mediated methylation of histone H4 at 100 uM after 90 mins by scintillation counting in presence of S-adenosyl-l-[methyl-3H]methionine. A digest of the protocol:
as §2

Data set [8] deals with T2, Histone-arginine methyltransferase CARM1 (Homo sapiens). In words: Inhibition of CARM1-mediated methylation of histone H3 at 100 uM after 90 mins by scintillation counting in presence of S-adenosyl-l-[methyl-3H]methionine. A digest of the protocol:
as §2

Data set [9] shares this target. The data set is described as follows: Inhibition of CARM1-mediated prostate specific antigen promoter activity in human LNCAP cells at 30 uM after 48 hrs by luciferase reporter gene assay. The data set is classed as cell-based. A digest of the protocol:
(§3)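 LNCaP grown in phenol-red-free RPMI1640 with 10% charcoal-stripped FCS, lipofected with 300 ng PSA(ARE)-LUC and 2 ng CMV-Renilla internal control. After 12 h, 20 nM DHT added to induce PSA-firefly, together with increasing compound concentrations. Cells harvested 42–44 h later; 5/6 used for dual luciferase read-out (firefly relative to Renilla). Mean ± SD from triplicate assays.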
In general terms: A reporter such as luciferase makes a cellular process visible.

For data set [10], the target named is Protein arginine N-methyltransferase 3 (Homo sapiens) (UniProt O60678). The data set is described as follows: Inhibition of PRMT3-mediated methylation of ribosome protein rpS223 at 100 uM after 90 mins by scintillation counting in presence of S-adenosyl-l-[methyl-3H]methionine. A digest of the protocol: as §2
Data set [11] deals with T2, Histone-arginine methyltransferase CARM1 (Homo sapiens). In words: Inhibition of CARM1-mediated prostate specific antigen promoter activity in human LNCAP cells after 48 hrs by luciferase reporter gene assay. In kind it is cell-based. A digest of the protocol:
as §3

In data set [12] the target is Protein arginine N-methyltransferase 3 (Homo sapiens) (UniProt O60678). The data set is described as follows: Inhibition of PRMT3-mediated methylation of NPL3 at 100 uM after 90 mins by scintillation counting in presence of S-adenosyl-l-[methyl-3H]methionine. A digest of the protocol: as §2
For data set [13], the system named is LNCaP. The data set is described as follows: Cytotoxicity against human LNCAP cells assessed as ATP level at 8 to 10 uM after 44 hrs by CellTiter-Glo luminescent assay. The data set is classed as cell-based. A digest of the protocol: as §1
Data set [14] deals with T2, Histone-arginine methyltransferase CARM1 (Homo sapiens). In words: Inhibition of CARM1 expressed in tetracycline-induced human HEK293 cells coexpressing flag-tagged PABP1 assessed as inhibition of PABP1 methylation at 1 to 5 uM by SDS-PAGE analysis. In kind it is cell-based. A digest of the protocol:
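HEK293 line carrying tetracycline-controlled TetR with inducible Flag-tagged PABP1. Tetracycline added in the presence of compound to induce Flag-PABP1, which is resolved from endogenous PABP1 by its slower SDS-PAGE migration. Methylation detected with a methyl-specific PABP1 antibody.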

As a reminder, the pIC50 is the negative decadic logarithm of the IC50, by convention in mol/L.

pIC50: −log10 of the molar value. Calls of active or inactive are those of the source. The calls are words filed in the database; no cut-off is given here.

Sequence of Protein arginine N-methyltransferase 1 (Q99873 whole entry): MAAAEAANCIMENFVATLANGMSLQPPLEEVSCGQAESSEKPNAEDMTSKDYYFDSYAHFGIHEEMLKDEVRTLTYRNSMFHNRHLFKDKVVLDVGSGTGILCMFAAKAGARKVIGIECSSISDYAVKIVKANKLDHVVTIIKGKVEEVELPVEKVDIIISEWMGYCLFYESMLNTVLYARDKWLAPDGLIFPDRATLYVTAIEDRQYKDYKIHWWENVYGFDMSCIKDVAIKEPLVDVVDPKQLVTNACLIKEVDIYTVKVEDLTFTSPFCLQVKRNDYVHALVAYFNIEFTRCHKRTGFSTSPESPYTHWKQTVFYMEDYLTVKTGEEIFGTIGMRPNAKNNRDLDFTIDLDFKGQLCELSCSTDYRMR
Sequence of Protein arginine N-methyltransferase 3 (Homo sapiens) (O60678 2-531 limits assumed): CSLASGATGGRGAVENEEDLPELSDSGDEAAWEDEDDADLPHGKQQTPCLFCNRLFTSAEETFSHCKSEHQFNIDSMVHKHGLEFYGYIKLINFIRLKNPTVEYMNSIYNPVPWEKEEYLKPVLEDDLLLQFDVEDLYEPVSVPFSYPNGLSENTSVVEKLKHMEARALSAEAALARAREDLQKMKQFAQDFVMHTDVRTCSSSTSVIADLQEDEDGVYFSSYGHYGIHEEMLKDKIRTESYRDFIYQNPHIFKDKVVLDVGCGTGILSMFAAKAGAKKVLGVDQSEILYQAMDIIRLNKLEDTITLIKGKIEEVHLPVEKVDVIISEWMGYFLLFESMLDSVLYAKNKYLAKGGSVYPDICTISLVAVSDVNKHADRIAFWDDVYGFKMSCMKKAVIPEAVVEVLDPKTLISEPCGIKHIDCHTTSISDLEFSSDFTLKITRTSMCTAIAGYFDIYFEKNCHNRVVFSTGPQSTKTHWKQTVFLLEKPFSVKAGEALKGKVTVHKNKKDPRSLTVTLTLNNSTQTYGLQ
Sequence of Protein arginine N-methyltransferase 5 (Homo sapiens) (O14744 whole entry): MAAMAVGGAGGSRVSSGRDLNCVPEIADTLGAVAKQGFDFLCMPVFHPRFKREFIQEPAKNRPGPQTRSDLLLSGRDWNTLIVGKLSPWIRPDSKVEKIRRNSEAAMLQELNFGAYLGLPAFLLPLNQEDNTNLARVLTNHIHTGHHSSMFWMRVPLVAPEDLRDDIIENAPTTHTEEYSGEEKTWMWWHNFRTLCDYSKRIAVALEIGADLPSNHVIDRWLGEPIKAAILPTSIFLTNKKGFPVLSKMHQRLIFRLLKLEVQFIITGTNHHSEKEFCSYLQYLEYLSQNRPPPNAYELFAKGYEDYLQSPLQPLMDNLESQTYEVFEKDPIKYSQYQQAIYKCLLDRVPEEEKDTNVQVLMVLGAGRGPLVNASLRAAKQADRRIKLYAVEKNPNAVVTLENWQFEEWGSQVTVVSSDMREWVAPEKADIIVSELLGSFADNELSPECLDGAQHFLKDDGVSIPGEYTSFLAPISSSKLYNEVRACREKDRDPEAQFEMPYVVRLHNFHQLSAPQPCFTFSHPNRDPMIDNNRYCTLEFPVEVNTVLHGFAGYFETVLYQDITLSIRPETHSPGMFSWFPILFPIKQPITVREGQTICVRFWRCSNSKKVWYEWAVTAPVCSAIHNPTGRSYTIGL

Take `O=C1/C(=C/c2ccc(O)c(Br)c2)CN(CC(=O)c2ccccc2)C/C1=C\c1ccc(O)c(Br)c1`: the Activity result in the data set on LNCaP [1] is “Non-toxic”. For the same compound, the results for the pIC50 in data set [2], in [3] and in data set [5] were 3.83, under 3.18 and 4.84, respectively. The inhibition result in data set [4], in [7], in [8] and in [9] was “Active” throughout. For the same compound, in data set [6], the inhibition entry is “inactive”.
Regarding `O=C1/C(=C/c2ccc(O)c(Br)c2)CN(Cc2cccc(Cl)c2)C/C1=C\c1ccc(O)c(Br)c1`, the inhibition entry in data set [10], in data set [4], in [7], in [8] and in data set [12] was “Active” in each case. In addition, the pIC50 was 3.76 in [2], under 3.18 in [3] and 5.09 in data set [5]. Besides, the inhibition result in [6] was “inactive”. The inhibition entry in data set [11] was “Dose-dependent effect”.
For `O=C1/C(=C/c2ccc(O)c(Br)c2)CN(Cc2ccccc2)C/C1=C\c1ccc(O)c(Br)c1`, the inhibition result in [10], in data set [4], in [8], in [12] and in [14] was “Active” in each case. Besides, the pIC50 in data set [2] was under 3.18; in [3], under 3.18; in data set [5], 5.07. Also, the Activity result in the data set with LNCaP [13] is recorded as “Non-toxic”. Moreover, in data set [6], the inhibition entry is “inactive”. The inhibition result in [11] is “Dose-dependent effect”.
